pIC50: −log10 of the molar value. Active and inactive are the calls of the source. The calls are words filed in the database; no cut-off is given here.
Columns and labels:
[1] = target: Epidermal growth factor receptor (Homo sapiens, UniProt P00533); experiment: Inhibition of wild type EGFR (unknown origin) measured after 60 mins by ADP-Glo kinase based luminescence assay
A-431 = experiment: Cytotoxicity against human A-431 cells harboring wild type EGFR assessed as reduction in cell viability incubated for 72 hrs by CCK8 assay; type: cell-based; details: A-431, 72 h
How it was run: (§1)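 Cells kept as monolayers at 37 °C, 5% CO2, seeded 3000-4000/well for 12 h, then exposed to compounds for 72 h. CCK-8 added for 1-2 h at 37 °C, absorbance read at 450 nm. Each dose run in triplicate, experiment repeated at least three times. IC50 taken from dose-response curves.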

A549 = experiment: Antiproliferative activity against human A549 cells harboring KRAS G12S mutant assessed as reduction in cell viability incubated for 72 hrs by CCK8 assay; type: functional, cell-based; details: A549, 72 h; how it was run: as §1
[2] = Cytotoxicity against human HBE cells assessed as reduction in cell viability incubated for 72 hrs by CCK8 assay; type: cell-based; how it was run: as §1
ASPC1 = experiment: Antiproliferative activity against human ASPC1 cells assessed as reduction in cell viability incubated for 72 hrs by CCK8 assay; type: functional, cell-based; details: ASPC1, 72 h; how it was run: as §1
NCI-H23 = experiment: Antiproliferative activity against human NCI-H23 cells harboring KRAS mutant assessed as reduction in cell viability incubated for 72 hrs by CCK8 assay; type: functional, cell-based; details: NCI-H23, 72 h; how it was run: as §1
NCI-H1975 [3] = experiment: Antimigratory activity against human NCI-H1975 cells assessed as narrowing of scratch width at 0.5 to 2 uM incubated for 24 to 48 hrs by scratch wound healing assay based fluorescence microscopic analysis; type: functional, cell-based; details: dose 0.5-2 µM, time 24-48 hrs
How it was run: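 H1975 monolayers cultured 48 h at 37 °C, then scratched and washed with PBS. Cells treated at […] and imaged by fluorescence microscope at 0, 24 and 48 h, with an untreated negative control.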

NCI-H1975 [4] = experiment: Induction of morphological changes in human NCI-H1975 cells assessed as chromatin shrinkage and gathering to nuclear membrane at 0.5 to 2 uM incubated for 48 hrs by DAPI staining based fluorescence microscopic analysis; type: functional, cell-based; details: dose 0.5-2 µM
How it was run: (§2)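 H1975 cells seeded at about 2 × 10⁵/well for 12 h, then treated. Cells fixed in 10% formaldehyde for 10 min, stained with DAPI for 10 min at room temperature and examined by fluorescence microscopy. Cell shape was also viewed under natural light.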

NCI-H1975 [5] = experiment: Induction of morphological changes in human NCI-H1975 cells assessed as nuclear fragmentation at 0.5 to 2 uM incubated for 48 hrs under natural light by DAPI staining based fluorescence microscopic analysis; type: functional, cell-based; details: dose 0.5-2 µM; how it was run: as §2
NCI-H1975 [6] = experiment: Induction of apoptosis in human NCI-H1975 cells assessed as late apoptotic cells at 0.125 uM incubated for 48 hrs by AnnexinV/FITC and propidium iodide staining based flow cytometry analysis (reference value: 0.73%); type: functional
NCI-H1975 [7] = experiment: Induction of apoptosis in human NCI-H1975 cells assessed as viable cells at 0.5 uM incubated for 48 hrs by AnnexinV/FITC and propidium iodide staining based flow cytometry analysis (reference value: 94.9%); type: functional; details: read-out: Activity
NCI-H1975 [8] = experiment: Induction of apoptosis in human NCI-H1975 cells assessed as early apoptotic cells at 0.5 uM incubated for 48 hrs by AnnexinV/FITC and propidium iodide staining based flow cytometry analysis (reference value: 1.39%); type: functional
NCI-H1975 [9] = experiment: Induction of apoptosis in human NCI-H1975 cells assessed as late apoptotic cells at 0.5 uM incubated for 48 hrs by AnnexinV/FITC and propidium iodide staining based flow cytometry analysis (reference value: 0.73%); type: functional
NCI-H1975 [10] = experiment: Induction of apoptosis in human NCI-H1975 cells assessed as necrotic cells at 0.5 uM incubated for 48 hrs by AnnexinV/FITC and propidium iodide staining based flow cytometry analysis (reference value: 2.99%); type: functional
NCI-H1975 [11] = experiment: Induction of apoptosis in human NCI-H1975 cells assessed as viable cells at 2 uM incubated for 48 hrs by AnnexinV/FITC and propidium iodide staining based flow cytometry analysis (reference value: 94.9%); type: functional; details: read-out: Activity
NCI-H1975 [12] = experiment: Induction of apoptosis in human NCI-H1975 cells assessed as early apoptotic cells at 2 uM incubated for 48 hrs by AnnexinV/FITC and propidium iodide staining based flow cytometry analysis (reference value: 1.39%); type: functional
NCI-H1975 [13] = experiment: Induction of apoptosis in human NCI-H1975 cells assessed as late apoptotic cells at 2 uM incubated for 48 hrs by AnnexinV/FITC and propidium iodide staining based flow cytometry analysis (reference value: 0.73%); type: functional
NCI-H1975 [14] = experiment: Induction of apoptosis in human NCI-H1975 cells assessed as necrotic cells at 2 uM incubated for 48 hrs by AnnexinV/FITC and propidium iodide staining based flow cytometry analysis (reference value: 2.99%); type: functional
NCI-H1975 [15] = experiment: Induction of cell cycle arrest in human NCI-H1975 cells assessed as accumulation of cells at S phase at 0.5 uM incubated for 48 hrs by propidium iodide staining based flow cytometry analysis (reference value: 11.72%); type: functional
NCI-H1975 [16] = experiment: Induction of cell cycle arrest in human NCI-H1975 cells assessed as accumulation of cells at G2/M phase at 0.5 uM incubated for 48 hrs by propidium iodide staining based flow cytometry analysis (reference value: 30.23%); type: functional
NCI-H1975 [17] = experiment: Induction of cell cycle arrest in human NCI-H1975 cells assessed as accumulation of cells at G0/G1 phase at 2 uM incubated for 48 hrs by propidium iodide staining based flow cytometry analysis (reference value: 58.05%); type: functional
NCI-H1975 [18] = experiment: Induction of cell cycle arrest in human NCI-H1975 cells assessed as accumulation of cells at S phase at 2 uM incubated for 48 hrs by propidium iodide staining based flow cytometry analysis (reference value: 11.72%); type: functional
NCI-H1975 [19] = experiment: Induction of cell cycle arrest in human NCI-H1975 cells assessed as accumulation of cells at G2/M phase at 2 uM incubated for 48 hrs by propidium iodide staining based flow cytometry analysis (reference value: 30.23%); type: functional
[20] = AUC (0 to t) in Sprague-Dawley rat at 25 mg/kg, iv measured for 24 hrs by LC-MS/MS analysis; type: ADME, organism-based; design: dose 25 mg/kg, time 24 hrs; details: in vivo
How it was run: (§3)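 Male Sprague-Dawley rats (200 ± 20 g), acclimatised 1 week at 25 ± 2 °C, 50-60% RH; six rats given 25 mg/kg by tail vein. Retro-orbital blood into heparin at 10, 20, 40 min and 1, 2, 3, 4, 6, 8, 12, 24 h. Plasma ethyl acetate-extracted and quantified by LC-MS/MS, transition m/z 485.3/452.3.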

[21] = MRT (0 to t) in Sprague-Dawley rat at 25 mg/kg, iv measured for 24 hrs by LC-MS/MS analysis; type: ADME, organism-based; details: in vivo; how it was run: as §3
[22] = MRT (0 to infinity) in Sprague-Dawley rat at 25 mg/kg, iv by LC-MS/MS analysis; type: ADME, organism-based; details: in vivo; how it was run: as §3
[23] = Elimination half life in Sprague-Dawley rat at 25 mg/kg, iv measured for 24 hrs by LC-MS/MS analysis; type: ADME, organism-based; details: in vivo, read-out: beta t1/2 (converted); how it was run: as §3
Homo sapiens = species: Homo sapiens; experiment: Selectivity index, ratio of IC50 for wild type EGFR (unknown origin) to IC50 for EGFR L858R/T790M double mutant (unknown origin)

Chain of Epidermal growth factor receptor (P00533 whole entry): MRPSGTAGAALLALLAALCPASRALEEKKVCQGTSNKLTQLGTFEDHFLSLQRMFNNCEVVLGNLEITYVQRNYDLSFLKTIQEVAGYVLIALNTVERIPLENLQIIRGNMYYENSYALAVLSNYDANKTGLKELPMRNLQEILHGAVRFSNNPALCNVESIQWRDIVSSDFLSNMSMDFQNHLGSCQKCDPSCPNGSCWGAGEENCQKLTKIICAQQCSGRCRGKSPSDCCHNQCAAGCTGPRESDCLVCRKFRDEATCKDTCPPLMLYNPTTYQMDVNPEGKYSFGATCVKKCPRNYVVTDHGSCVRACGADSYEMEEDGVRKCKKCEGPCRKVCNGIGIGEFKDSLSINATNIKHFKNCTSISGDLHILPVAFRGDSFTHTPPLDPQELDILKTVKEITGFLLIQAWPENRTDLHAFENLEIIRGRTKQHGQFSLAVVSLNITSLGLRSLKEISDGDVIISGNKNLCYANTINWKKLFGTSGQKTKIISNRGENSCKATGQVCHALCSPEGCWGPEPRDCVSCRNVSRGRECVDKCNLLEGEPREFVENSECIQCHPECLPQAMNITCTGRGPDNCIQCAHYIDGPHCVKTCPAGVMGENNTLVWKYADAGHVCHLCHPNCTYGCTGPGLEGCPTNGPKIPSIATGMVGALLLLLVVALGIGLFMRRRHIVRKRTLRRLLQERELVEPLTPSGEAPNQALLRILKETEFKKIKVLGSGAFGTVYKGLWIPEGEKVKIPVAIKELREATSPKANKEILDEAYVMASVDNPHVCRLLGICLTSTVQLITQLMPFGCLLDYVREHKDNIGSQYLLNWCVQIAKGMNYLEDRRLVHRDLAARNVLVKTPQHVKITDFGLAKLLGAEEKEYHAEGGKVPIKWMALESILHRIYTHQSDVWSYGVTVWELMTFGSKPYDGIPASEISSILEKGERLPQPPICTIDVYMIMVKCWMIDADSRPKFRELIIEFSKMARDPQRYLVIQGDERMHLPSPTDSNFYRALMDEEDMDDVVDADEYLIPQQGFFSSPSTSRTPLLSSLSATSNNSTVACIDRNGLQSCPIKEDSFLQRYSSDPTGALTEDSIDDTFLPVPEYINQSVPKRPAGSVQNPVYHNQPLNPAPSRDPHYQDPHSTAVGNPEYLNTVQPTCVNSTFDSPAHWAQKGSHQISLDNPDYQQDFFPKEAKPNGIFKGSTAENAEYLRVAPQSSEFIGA

- pIC50 [1]: 7.32
- pIC50 (A549): 7.01
- pIC50 (ASPC1): 6.77
- pIC50 (NCI-H23): 6.20
- AUC(0-t) at 24 h [20]: 37600 ng·h/mL
- MRT last at 24 h [21]: 8.2 h
- MRT inf [22]: 13.1 h
- half-life [23]: 571 min
- Ratio IC50 (Homo sapiens): 43.4
Structure (SMILES): O=C(NO)c1ccccc1Nc1nc(Nc2ccc(OCCN3CCOCC3)cc2)ncc1Cl
- pIC50 (A-431): 5.97
- pIC50 [2]: 4.63
- Activity (NCI-H1975 [3]): Active
- Activity (NCI-H1975 [4]): Active
- Activity (NCI-H1975 [5]): Active
- Activity (NCI-H1975 [6]): 0.31%
- viability at 0.5 µM (NCI-H1975 [7]): 83.8%
- Activity (NCI-H1975 [8]): 15.53%
- Activity (NCI-H1975 [9]): 0.56%
- Activity (NCI-H1975 [10]): 0.07%
- viability at 2 µM (NCI-H1975 [11]): 8.63%
- Activity (NCI-H1975 [12]): 90.55%
- Activity (NCI-H1975 [13]): 0.67%
- Activity (NCI-H1975 [14]): 0.14%
- Activity (NCI-H1975 [15]): 9.86%
- Activity (NCI-H1975 [16]): 70.99%
- Activity (NCI-H1975 [17]): 57.28%
- Activity (NCI-H1975 [18]): 10.83%
- Activity (NCI-H1975 [19]): 31.9%

— ChEMBL document CHEMBL4831496, “Noncovalent EGFR T790M/L858R inhibitors based on diphenylpyrimidine scaffold: Design, synthesis, and bioactivity evaluation for the treatment of NSCLC” (Eur J Med Chem, 2021)
